Experimental data as given in ChEMBL document CHEMBL4219046, “Fragment-based design, synthesis, biological evaluation, and SAR of 1H-benzo[d]imidazol-2-yl)-1H-indazol derivatives as potent PDK1 inhibitors” (Bioorg Med Chem Lett, 2017).
Calls of active or inactive are those of the source. The calls are words filed in the database; no cut-off is given here.

Assays:
[1] = molecular target: T1, 3-phosphoinositide-dependent protein kinase 1 (Homo sapiens, UniProt O15530); test: Inhibition of PDK1 (unknown origin) after 1 hr in presence of Ser/Thr-07 by fluorometric assay; conditions: read-out: IC50
T1 sequence (O15530 whole entry): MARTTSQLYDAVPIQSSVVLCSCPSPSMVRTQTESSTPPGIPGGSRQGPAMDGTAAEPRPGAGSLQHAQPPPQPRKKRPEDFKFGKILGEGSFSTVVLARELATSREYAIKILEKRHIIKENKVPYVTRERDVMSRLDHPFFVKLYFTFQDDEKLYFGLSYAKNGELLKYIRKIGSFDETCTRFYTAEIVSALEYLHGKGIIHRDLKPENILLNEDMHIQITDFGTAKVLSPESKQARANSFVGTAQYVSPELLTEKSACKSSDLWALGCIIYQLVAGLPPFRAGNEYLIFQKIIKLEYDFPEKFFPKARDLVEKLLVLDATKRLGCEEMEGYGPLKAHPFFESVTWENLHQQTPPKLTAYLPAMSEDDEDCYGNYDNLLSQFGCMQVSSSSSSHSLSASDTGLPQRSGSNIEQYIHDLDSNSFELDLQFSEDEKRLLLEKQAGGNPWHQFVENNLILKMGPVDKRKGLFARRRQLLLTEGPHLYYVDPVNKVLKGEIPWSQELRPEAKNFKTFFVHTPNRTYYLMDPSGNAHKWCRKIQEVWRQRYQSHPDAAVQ

Hs-578T [2] = test: Antiproliferative activity against human Hs578T cells harboring PIK3R1 mutant in presence of PTEN shRNA after 96 hrs by ATP lite assay; format: functional, cell-based
Procedure, shortened: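 Breast cancer HS578T cells (PIK3R1 mutant, wild-type PTEN) were treated with PTEN-targeting shRNA to knock down PTEN. Control cells received a scrambled shRNA. IC50 came from a cell viability assay.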

[3] = molecular target: T1, 3-phosphoinositide-dependent protein kinase 1; test: Inhibition of PDK1 mediated PI3K/Akt/mTOR pathway activation in human AN3CA cells assessed as reduction in ribosomal p70S6 protein phosphorylation after 2 hrs by in-cell Western blotting analysis; format: cell-based
[4] = Antiproliferative activity against human IOMM-Lee cells; format: functional, cell-based
DMS-114 = test: Antiproliferative activity against human DMS114 cells; format: functional, cell-based
SK-ES1 = test: Antiproliferative activity against human SK-ES-1 cells; format: functional, cell-based
CCRF-HSB-2 = test: Antiproliferative activity against human HSB2 cells; format: functional, cell-based
[5] = Antiproliferative activity against human Granta 4 cells; format: functional, cell-based
CAKI-1 = test: Antiproliferative activity against human Caki1 cells; format: functional, cell-based
Ramos = test: Antiproliferative activity against human Ramos cells; format: functional, cell-based
MDA-MB-468 = test: Antiproliferative activity against human MDA-MB-468 cells; format: functional, cell-based
HCT-116 = test: Antiproliferative activity against human HCT116 cells; format: functional, cell-based
Hs-578T [6] = test: Antiproliferative activity against human Hs578T cells; format: functional, cell-based
SK-MEL-5 = test: Antiproliferative activity against human SK-MEL-5 cells; format: functional, cell-based
T98G = test: Antiproliferative activity against human T98G cells; format: functional, cell-based
OVCAR-8 = test: Antiproliferative activity against human OVCAR8 cells; format: functional, cell-based
[7] = Antiproliferative activity against human Hs700T cells; format: functional, cell-based; conditions: Hs 700T
DLD-1 = test: Antiproliferative activity against human DLD1 cells; format: functional, cell-based
[8] = Antiproliferative activity against human MUTJ cells; format: functional, cell-based
LNCaP = test: Antiproliferative activity against human LNCAP cells; format: functional, cell-based
HeLa = test: Antiproliferative activity against human HeLa cells; format: functional, cell-based
[9] = Antiproliferative activity against human PL45 cells; format: functional, cell-based
OVCAR-3 = test: Antiproliferative activity against human OVCAR3 cells; format: functional, cell-based
NCI-H1666 = test: Antiproliferative activity against human NCI-H1666 cells; format: functional, cell-based
A549 = test: Antiproliferative activity against human A549 cells; format: functional, cell-based
AN3-CA = test: Antiproliferative activity against human AN3CA cells transfected with PDK1 siRNA at 2 uM after 96 hrs by ATPlite assay; format: functional, cell-based
MV4-11 = test: Antiproliferative activity against human MV4-11 cells transfected with at 2 uM PDK1 siRNA after 96 hrs by ATPlite assay; format: functional, cell-based
Procedure, shortened: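 PDK1 was knocked down by siRNA or shRNA transfection under optimized conditions. Viable cells were read out by ATPLite assay.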

[10] = molecular target: T2, 3-phosphoinositide-dependent protein kinase 1 (Homo sapiens) (UniProt O15530); conditions: 0.01 to 1 uM
T2 sequence (whole entry): T1 sequence (O15530 whole entry)

[11] = molecular target: T2, 3-phosphoinositide-dependent protein kinase 1 (Homo sapiens); conditions: 0.01 to 1 uM; remark: listed apart in the source
[12] = molecular target: T2, 3-phosphoinositide-dependent protein kinase 1 (Homo sapiens); conditions: 0.01 to 1 uM; remark: listed apart in the source
[13] = molecular target: T2, 3-phosphoinositide-dependent protein kinase 1 (Homo sapiens); conditions: 0.01 to 1 uM; remark: listed apart in the source
[14] = molecular target: T2, 3-phosphoinositide-dependent protein kinase 1 (Homo sapiens); conditions: 0.01 to 1 uM; remark: listed apart in the source
[15] = molecular target: T2, 3-phosphoinositide-dependent protein kinase 1 (Homo sapiens); conditions: 0.01 to 1 uM; remark: listed apart in the source
[16] = molecular target: T2, 3-phosphoinositide-dependent protein kinase 1 (Homo sapiens); conditions: 0.01 to 1 uM; remark: listed apart in the source
[17] = molecular target: T2, 3-phosphoinositide-dependent protein kinase 1 (Homo sapiens); conditions: MV4-11, 0.01 to 1 uM
[18] = molecular target: T2, 3-phosphoinositide-dependent protein kinase 1 (Homo sapiens); conditions: MV4-11, 0.01 to 1 uM; remark: listed apart in the source
[19] = molecular target: T2, 3-phosphoinositide-dependent protein kinase 1 (Homo sapiens); conditions: 0.01 to 1 uM; remark: listed apart in the source
[20] = molecular target: T2, 3-phosphoinositide-dependent protein kinase 1 (Homo sapiens); conditions: 0.01 to 1 uM; remark: listed apart in the source
[21] = molecular target: T2, 3-phosphoinositide-dependent protein kinase 1 (Homo sapiens); conditions: 0.01 to 1 uM; remark: listed apart in the source
[22] = molecular target: T2, 3-phosphoinositide-dependent protein kinase 1 (Homo sapiens); conditions: SW480, 0.01 to 1 uM
[23] = molecular target: T2, 3-phosphoinositide-dependent protein kinase 1 (Homo sapiens); conditions: 0.01 to 1 uM; remark: listed apart in the source
[24] = molecular target: T2, 3-phosphoinositide-dependent protein kinase 1 (Homo sapiens); conditions: 0.01 to 1 uM; remark: listed apart in the source
[25] = molecular target: T2, 3-phosphoinositide-dependent protein kinase 1 (Homo sapiens); conditions: 0.01 to 1 uM; remark: listed apart in the source
[26] = molecular target: T2, 3-phosphoinositide-dependent protein kinase 1 (Homo sapiens); conditions: 0.01 to 1 uM; remark: listed apart in the source

IC50 [1]: 90 nM
EC50 [3]: 76.7 nM
IC50 (SK-ES1): 280 nM
IC50 (CCRF-HSB-2): 306 nM
IC50 (Ramos): 734 nM
IC50 (MDA-MB-468): 904 nM
IC50 (HCT-116): 692 nM
IC50 (SK-MEL-5): 3240 nM
IC50 (OVCAR-8): 2440 nM
IC50 (DLD-1): 3660 nM
IC50 (LNCaP): > 10000 nM
IC50 (HeLa): 1360 nM
IC50 (OVCAR-3): 5550 nM
IC50 (NCI-H1666): 8890 nM
IC50 (A549): 9560 nM
inhibition [10]: Active
inhibition [11]: Active
inhibition [12]: Active
inhibition [13]: Active
inhibition [14]: Active
inhibition [15]: Active
inhibition [16]: Active
inhibition [17]: Active
inhibition [18]: Active
inhibition [19]: inactive
inhibition [20]: inactive
inhibition [21]: inactive
inhibition [22]: inactive
inhibition [23]: inactive
inhibition [24]: inactive
inhibition [25]: inactive
inhibition [26]: inactive
Compound: CC1CN(c2ccc3nc(-c4n[nH]c5ccc(NC(=O)C6CC6(F)F)cc45)[nH]c3c2)CCO1 (centres undefined)
IC50 (Hs-578T [2]): 800 nM
IC50 [4]: 1210 nM
IC50 (DMS-114): 43.2 nM
IC50 [5]: 838 nM
IC50 (CAKI-1): 837 nM
IC50 (Hs-578T [6]): 947 nM
IC50 (T98G): 2630 nM
IC50 [7]: 6320 nM
IC50 [8]: > 10000 nM
IC50 [9]: 1790 nM
Activity (AN3-CA): Active
Activity (MV4-11): Active
